From ChEMBL document CHEMBL5696442, “Discovery of type II inhibitors of TGFβ-activated kinase 1 (TAK1) and mitogen-activated protein kinase kinase kinase kinase 2 (MAP4K2)” (J Med Chem, 2015)

Tests used:
[1] = target: Calcium/calmodulin-dependent protein kinase type 1 (Homo sapiens) (UniProt Q14012); test: Inhibition of CAMK1 alpha Lys1 labeling site in human A-375 cells at 5 uM by KiNativ Profiling analysis relative to control; format: cell-based
How it was run: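 Intact A375 melanoma cells were treated with compound at 5 or 0.5 μM, then lysed. Lysate kinases were labeled with a lysine-reactive ATP or ADP-biotin probe (KiNativ). Inhibition is read as protection of each kinase labeling site from probe labeling.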

[2] = target: Proto-oncogene tyrosine-protein kinase Src (Homo sapiens, UniProt P12931); test: Inhibition of SRC Lys1 labeling site in human A-375 cells at 0.5 uM by KiNativ Profiling analysis relative to control; format: cell-based
Chain of Proto-oncogene tyrosine-protein kinase Src (P12931 2-536 limits assumed): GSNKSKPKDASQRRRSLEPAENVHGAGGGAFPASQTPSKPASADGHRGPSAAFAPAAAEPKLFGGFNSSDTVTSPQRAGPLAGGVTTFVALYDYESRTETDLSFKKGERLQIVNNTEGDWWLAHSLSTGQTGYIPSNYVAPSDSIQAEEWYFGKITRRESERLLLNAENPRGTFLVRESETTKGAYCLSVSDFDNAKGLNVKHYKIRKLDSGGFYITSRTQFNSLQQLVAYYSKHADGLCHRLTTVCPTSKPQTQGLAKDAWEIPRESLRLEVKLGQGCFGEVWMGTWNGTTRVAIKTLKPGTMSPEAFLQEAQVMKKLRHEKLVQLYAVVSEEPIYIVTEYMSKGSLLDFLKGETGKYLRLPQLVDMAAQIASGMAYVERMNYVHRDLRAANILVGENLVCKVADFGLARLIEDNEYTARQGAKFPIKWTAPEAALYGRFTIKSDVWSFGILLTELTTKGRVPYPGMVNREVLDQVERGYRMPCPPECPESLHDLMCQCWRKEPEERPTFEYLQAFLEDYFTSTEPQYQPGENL

[3] = target: Tyrosine-protein kinase ABL2 (Homo sapiens, UniProt P42684); test: Inhibition of ARG (unknown origin) ACT labeling site by KiNativ Profiling analysis
Chain of Tyrosine-protein kinase ABL2 (P42684 whole entry): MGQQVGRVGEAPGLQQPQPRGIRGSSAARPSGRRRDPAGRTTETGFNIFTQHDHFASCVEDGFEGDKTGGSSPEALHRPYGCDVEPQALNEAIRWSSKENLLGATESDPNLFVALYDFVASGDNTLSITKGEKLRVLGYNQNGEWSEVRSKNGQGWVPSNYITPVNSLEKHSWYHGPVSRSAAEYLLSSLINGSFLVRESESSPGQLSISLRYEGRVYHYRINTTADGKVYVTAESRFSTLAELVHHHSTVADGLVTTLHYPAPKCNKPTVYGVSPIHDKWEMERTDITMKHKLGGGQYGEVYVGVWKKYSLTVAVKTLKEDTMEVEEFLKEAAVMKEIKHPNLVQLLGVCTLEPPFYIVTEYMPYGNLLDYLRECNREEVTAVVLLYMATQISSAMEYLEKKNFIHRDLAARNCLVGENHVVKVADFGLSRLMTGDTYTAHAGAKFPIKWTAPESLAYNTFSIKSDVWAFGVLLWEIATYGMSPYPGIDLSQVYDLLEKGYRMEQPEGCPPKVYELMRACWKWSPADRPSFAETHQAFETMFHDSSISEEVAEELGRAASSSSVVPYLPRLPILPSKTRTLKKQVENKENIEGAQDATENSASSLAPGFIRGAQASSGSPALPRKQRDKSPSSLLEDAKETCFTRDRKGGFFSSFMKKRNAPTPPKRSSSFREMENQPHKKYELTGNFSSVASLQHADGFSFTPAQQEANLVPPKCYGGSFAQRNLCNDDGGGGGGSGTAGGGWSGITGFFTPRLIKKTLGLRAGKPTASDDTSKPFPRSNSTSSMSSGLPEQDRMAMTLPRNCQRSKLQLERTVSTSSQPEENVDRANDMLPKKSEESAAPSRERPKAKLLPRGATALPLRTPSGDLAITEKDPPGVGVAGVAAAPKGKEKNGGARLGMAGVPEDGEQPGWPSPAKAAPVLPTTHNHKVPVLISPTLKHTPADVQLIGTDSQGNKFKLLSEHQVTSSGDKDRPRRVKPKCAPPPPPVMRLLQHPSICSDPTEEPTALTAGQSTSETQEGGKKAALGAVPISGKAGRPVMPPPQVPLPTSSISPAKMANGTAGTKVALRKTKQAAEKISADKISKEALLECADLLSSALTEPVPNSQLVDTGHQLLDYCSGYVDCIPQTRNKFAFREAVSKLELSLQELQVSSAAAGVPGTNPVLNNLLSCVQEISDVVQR

[4] = target: Cyclin-dependent kinase 4 (Homo sapiens) (UniProt P11802); test: Inhibition of CDK4 Lys2 labeling site in human A-375 cells at 5 uM by KiNativ Profiling analysis relative to control; format: cell-based
Chain of Cyclin-dependent kinase 4 (Homo sapiens) (P11802 whole entry): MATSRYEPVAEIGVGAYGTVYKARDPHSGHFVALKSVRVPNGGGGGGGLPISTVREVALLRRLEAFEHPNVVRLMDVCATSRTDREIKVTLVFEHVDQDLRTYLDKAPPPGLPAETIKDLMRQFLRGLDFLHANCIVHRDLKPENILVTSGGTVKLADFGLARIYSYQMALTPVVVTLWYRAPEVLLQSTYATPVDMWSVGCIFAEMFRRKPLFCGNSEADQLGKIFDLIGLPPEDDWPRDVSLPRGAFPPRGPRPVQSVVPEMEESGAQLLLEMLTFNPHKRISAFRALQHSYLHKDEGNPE
How it was run: (§1)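 Live A375 melanoma cells were treated with compound at 5 or 0.5 μM. The cells were then lysed, and the lysates were labeled with a lysine-reactive ATP or ADP-biotin acyl probe (KiNativ). Inhibition is the compound's protection of each kinase labeling-site peptide from probe labeling, relative to untreated control.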

[5] = target: Cyclin-dependent kinase 9 (Homo sapiens) (UniProt P50750); test: Inhibition of CDK9 Lys2 labeling site in human A-375 cells at 5 uM by KiNativ Profiling analysis relative to control; format: cell-based; how it was run: as §1
Chain of Cyclin-dependent kinase 9 (Homo sapiens) (P50750 whole entry): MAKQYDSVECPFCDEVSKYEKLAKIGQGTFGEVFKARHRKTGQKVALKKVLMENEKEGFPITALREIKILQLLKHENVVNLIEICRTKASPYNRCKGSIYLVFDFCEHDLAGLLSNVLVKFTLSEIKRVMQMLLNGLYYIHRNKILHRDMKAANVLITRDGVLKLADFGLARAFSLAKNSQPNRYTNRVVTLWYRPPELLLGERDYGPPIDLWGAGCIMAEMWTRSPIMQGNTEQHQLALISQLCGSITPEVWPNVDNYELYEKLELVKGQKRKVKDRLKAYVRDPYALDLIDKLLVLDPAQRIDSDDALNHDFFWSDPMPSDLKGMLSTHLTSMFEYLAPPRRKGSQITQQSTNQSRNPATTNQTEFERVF

[6] = target: Cyclin-dependent kinase 17 (Homo sapiens) (UniProt Q00537); test: Inhibition of PCTAIRE2 Lys1 labeling site harbouring SKLTENLVALKEIR in human A-375 cells at 5 uM by KiNativ Profiling analysis relative to control; format: cell-based
Chain of Cyclin-dependent kinase 17 (Homo sapiens) (Q00537 whole entry, looked up): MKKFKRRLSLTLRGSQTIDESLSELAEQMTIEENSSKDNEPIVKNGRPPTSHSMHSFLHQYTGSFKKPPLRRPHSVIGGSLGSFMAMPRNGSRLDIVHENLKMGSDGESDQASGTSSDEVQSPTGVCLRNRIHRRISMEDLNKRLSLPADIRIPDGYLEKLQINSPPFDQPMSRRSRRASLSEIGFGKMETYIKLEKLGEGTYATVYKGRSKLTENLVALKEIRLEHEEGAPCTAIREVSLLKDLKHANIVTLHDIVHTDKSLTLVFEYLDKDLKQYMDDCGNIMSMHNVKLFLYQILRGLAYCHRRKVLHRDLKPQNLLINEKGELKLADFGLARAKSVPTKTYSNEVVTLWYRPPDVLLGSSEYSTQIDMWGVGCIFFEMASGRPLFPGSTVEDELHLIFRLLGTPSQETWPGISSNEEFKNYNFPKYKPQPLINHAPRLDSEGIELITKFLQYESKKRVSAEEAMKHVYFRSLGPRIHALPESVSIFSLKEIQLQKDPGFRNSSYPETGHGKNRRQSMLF

[7] = target: Serine/threonine-protein kinase 32C (Homo sapiens) (UniProt Q86UX6); test: Inhibition of YANK3 Lys2 labeling site in human A-375 cells at 5 uM by KiNativ Profiling analysis relative to control; format: cell-based
Chain of Serine/threonine-protein kinase 32C (Homo sapiens) (Q86UX6 whole entry): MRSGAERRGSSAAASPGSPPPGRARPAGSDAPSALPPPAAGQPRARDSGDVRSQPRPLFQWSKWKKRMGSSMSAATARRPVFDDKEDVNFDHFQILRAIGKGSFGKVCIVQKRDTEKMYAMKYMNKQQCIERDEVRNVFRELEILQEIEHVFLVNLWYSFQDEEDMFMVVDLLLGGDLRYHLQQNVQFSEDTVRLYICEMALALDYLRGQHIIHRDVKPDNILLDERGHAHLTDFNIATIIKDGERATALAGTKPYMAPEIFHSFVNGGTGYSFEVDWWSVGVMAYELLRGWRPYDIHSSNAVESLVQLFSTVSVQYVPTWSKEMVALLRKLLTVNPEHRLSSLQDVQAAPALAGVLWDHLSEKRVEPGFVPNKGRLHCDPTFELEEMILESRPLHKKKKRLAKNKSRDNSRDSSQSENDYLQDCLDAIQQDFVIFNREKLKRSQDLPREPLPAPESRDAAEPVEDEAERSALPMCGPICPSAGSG

[8] = target: T1, Aurora kinase C (Homo sapiens) (UniProt Q9UQB9); test: Inhibition of AurC ATP Loop labeling site in human A-375 cells at 0.5 uM by KiNativ Profiling analysis relative to control; format: cell-based
T1 sequence (whole entry): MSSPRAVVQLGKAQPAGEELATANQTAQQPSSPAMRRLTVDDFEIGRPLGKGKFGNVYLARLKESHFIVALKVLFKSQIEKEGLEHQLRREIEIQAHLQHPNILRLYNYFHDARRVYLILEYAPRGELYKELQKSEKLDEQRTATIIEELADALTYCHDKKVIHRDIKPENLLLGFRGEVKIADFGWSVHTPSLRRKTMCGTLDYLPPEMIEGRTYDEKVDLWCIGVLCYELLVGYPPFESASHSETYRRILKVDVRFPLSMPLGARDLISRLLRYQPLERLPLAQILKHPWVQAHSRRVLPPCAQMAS
How it was run: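 Live A375 melanoma cells were treated with compound at 5 or 0.5 μM, then lysed. The lysates were labeled with a lysine-reactive ATP or ADP-biotin probe. Kinase protection from probe labeling was measured by KiNativ.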

[9] = target: Calcium/calmodulin-dependent protein kinase type II subunit gamma (Homo sapiens) (UniProt Q13555); test: Inhibition of CaMK2g Lys1 labeling site harbouring TSTQEYAAKIINTK in human A-375 cells at 0.5 uM by KiNativ Profiling analysis relative to control; format: cell-based; how it was run: as §1
Chain of Calcium/calmodulin-dependent protein kinase type II subunit gamma (Homo sapiens) (Q13555 whole entry): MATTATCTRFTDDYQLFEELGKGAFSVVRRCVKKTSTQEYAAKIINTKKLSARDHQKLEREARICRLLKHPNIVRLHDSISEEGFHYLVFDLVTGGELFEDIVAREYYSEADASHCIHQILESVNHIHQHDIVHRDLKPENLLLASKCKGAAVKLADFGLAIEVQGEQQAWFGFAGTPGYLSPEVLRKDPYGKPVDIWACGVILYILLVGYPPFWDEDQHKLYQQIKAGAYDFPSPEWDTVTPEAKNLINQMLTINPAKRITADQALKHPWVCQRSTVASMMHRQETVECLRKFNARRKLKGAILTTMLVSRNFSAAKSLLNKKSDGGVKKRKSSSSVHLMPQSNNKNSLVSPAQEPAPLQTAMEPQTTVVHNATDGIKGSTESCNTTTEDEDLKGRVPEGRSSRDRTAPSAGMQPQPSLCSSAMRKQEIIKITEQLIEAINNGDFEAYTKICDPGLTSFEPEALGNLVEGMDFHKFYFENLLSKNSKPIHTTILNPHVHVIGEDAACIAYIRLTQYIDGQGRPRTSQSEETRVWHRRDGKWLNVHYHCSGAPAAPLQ

[10] = target: Serine/threonine-protein kinase 10 (Homo sapiens) (UniProt O94804); test: Inhibition of LOK Lys1 labeling site harbouring ETGALAAAKVIETK in human A-375 cells at 0.5 uM by KiNativ Profiling analysis relative to control; format: cell-based
[11] = target: Cyclin-dependent kinase 17 (Homo sapiens) (UniProt Q00537); test: Inhibition of PCTAIRE2 Lys1 labeling site harbouring SKLTENLVALKEIRLEHEEGAPCTAIR in human A-375 cells at 0.5 uM by KiNativ Profiling analysis relative to control; format: cell-based
[12] = target: Cyclin-dependent kinase 1 (Homo sapiens) (UniProt P06493); test: Inhibition of CDC2 Lys2 labeling site harbouring VLHRDLKPQNLLIDDKGTIK in human A-375 cells at 0.05 uM by KiNativ Profiling analysis relative to control; format: cell-based
[13] = target: T2, Interleukin-1 receptor-associated kinase 4 (Homo sapiens) (UniProt Q9NWZ3); test: Inhibition of IRAK4 Lys2 labeling site in human A-375 cells at 0.05 uM by KiNativ Profiling analysis relative to control; format: cell-based
T2 sequence (whole entry): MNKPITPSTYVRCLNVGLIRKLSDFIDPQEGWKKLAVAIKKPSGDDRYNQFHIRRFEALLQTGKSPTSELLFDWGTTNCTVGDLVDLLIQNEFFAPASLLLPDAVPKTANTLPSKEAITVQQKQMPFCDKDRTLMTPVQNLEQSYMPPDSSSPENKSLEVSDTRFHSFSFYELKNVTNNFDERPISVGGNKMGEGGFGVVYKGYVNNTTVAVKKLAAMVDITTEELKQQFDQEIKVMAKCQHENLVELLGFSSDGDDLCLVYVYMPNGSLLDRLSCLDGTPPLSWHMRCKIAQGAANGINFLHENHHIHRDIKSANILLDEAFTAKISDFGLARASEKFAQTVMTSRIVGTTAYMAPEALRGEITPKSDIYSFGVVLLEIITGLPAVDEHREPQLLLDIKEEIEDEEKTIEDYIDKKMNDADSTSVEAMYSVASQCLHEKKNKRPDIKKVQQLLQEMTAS

[14] = target: Mitogen-activated protein kinase 10 (Homo sapiens, UniProt P53779); test: Inhibition of JNK3 Lys2 labeling site in human A-375 cells at 0.05 uM by KiNativ Profiling analysis relative to control; format: cell-based
[15] = target: Serine/threonine-protein kinase MARK2 (Homo sapiens) (UniProt Q7KZI7); test: Inhibition of MARK2 Lys2 labeling site harbouring FIVHRDLKAENLLLDADMNIK in human A-375 cells at 0.05 uM by KiNativ Profiling analysis relative to control; format: cell-based
[16] = target: Serine/threonine-protein kinase 25 (Homo sapiens) (UniProt O00506); test: Inhibition of YSK1 Lys2 labeling site in human A-375 cells at 0.05 uM by KiNativ Profiling analysis relative to control; format: cell-based
Chain of Serine/threonine-protein kinase 25 (Homo sapiens) (O00506 whole entry, looked up): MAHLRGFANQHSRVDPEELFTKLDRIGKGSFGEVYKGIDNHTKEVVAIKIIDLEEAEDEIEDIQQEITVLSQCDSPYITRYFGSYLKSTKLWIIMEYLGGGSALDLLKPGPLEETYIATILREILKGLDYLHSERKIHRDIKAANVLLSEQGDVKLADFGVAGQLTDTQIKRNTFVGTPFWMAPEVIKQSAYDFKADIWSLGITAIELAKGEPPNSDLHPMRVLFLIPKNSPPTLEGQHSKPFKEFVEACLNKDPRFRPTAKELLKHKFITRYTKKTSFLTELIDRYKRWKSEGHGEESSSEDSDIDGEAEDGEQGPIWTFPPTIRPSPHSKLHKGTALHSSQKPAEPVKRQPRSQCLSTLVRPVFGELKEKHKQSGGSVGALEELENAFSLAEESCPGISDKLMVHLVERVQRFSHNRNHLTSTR

[17] = target: Tyrosine-protein kinase Fer (Homo sapiens, UniProt P16591); test: Inhibition of FER Lys1 labeling site in human Huh-7 cell lysate at 1 uM by KiNativ Profiling analysis relative to control; format: subcellular
[18] = target: Tyrosine-protein kinase Fes/Fps (Homo sapiens, UniProt P07332); test: Inhibition of FES Lys1 labeling site in human Huh-7 cell lysate at 1 uM by KiNativ Profiling analysis relative to control; format: subcellular

Chain of Calcium/calmodulin-dependent protein kinase type 1 (Homo sapiens) (Q14012 whole entry, looked up): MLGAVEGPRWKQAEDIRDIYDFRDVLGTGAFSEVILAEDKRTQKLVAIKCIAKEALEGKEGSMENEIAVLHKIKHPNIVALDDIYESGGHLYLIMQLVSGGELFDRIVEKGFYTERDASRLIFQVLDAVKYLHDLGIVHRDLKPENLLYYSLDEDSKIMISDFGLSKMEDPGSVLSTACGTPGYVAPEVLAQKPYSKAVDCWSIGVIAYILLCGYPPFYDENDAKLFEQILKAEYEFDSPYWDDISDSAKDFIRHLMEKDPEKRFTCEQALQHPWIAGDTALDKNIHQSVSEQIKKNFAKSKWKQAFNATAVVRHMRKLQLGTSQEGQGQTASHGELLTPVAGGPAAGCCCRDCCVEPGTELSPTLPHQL

Compound	inhibition [1] [%]	inhibition [2] [%]	IC50 [3] [nM]	inhibition [4] [%]	inhibition [5] [%]	inhibition [6] [%]	inhibition [7] [%]	inhibition [8] [%]	inhibition [9] [%]	inhibition [10] [%]	inhibition [11] [%]	inhibition [12] [%]	inhibition [13] [%]	inhibition [14] [%]	inhibition [15] [%]	inhibition [16] [%]	inhibition [17] [%]	inhibition [18] [%]
CCN1CCN(Cc2ccc(NC(=O)c3ccc(C)c(/C=C/c4cnc5[nH]ccc5c4OC)c3)cc2C(F)(F)F)CC1	31.9	72.5	51.5	6.7	1.2	24.3	12.7	30.2	34.3	60.7	2.4	6.4	9.7	23.9	14.2	9.1	–	–
CCN1CCN(Cc2ccc(NC(=O)c3ccc(C)c(Oc4ccnc5[nH]ccc45)c3)cc2C(F)(F)F)CC1	91.8	77.2	75.2	2.9	19.2	73.3	16.2	31.2	19.2	71.7	6.9	-2.9	6.9	50.3	11.3	-0.7	–	–
CNc1cc(Oc2cc(C(=O)Nc3cc(-n4cnc(C)c4)cc(C(F)(F)F)c3)ccc2C)ncn1	–	–	–	–	–	–	–	–	–	–	–	–	–	–	–	–	18.2	20
CNc1cc(Oc2cc(C(=O)Nc3cc(N4CCN(C)CC4)cc(C(F)(F)F)c3)ccc2C)ncn1	–	–	–	–	–	–	–	–	–	–	–	–	–	–	–	–	10.6	11.2
